Measurements reported in ChEMBL document CHEMBL5236609, “Optimization of 1,2,4-Triazole-3-thiones toward Broad-Spectrum Metallo-β-lactamase Inhibitors Showing Potent Synergistic Activity on VIM- and NDM-1-Producing Clinical Isolates” (J Med Chem, 2022).
Calls of active or inactive are those of the source. The calls are words filed in the database; no cut-off is given here.

What was measured:
[1] = tested on: Escherichia coli; experiment: Antimicrobial activity against blaNDM-1-producing multidrug-resistant Escherichia coli SI-004 clinical isolate assessed as meropenem MIC using cation-adjusted Mueller-Hinton broth at 16 ug/ml by broth microdilution method (reference value: 64 ug/ml); assay type: functional; conditions: dose 16 µg/ml
Method in brief: (§1)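 Checkerboard broth microdilution in cation-supplemented Mueller–Hinton broth, inoculum 5×10^4 CFU/well, per CLSI. […] The average fractional inhibitory concentration index was computed from the checkerboard.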

[2] = tested on: Klebsiella pneumoniae; experiment: Antimicrobial activity against blaVIM-1-producing multidrug-resistant Klebsiella pneumoniae 7023 clinical isolate assessed as meropenem MIC using cation-adjusted Mueller-Hinton broth at 1 ug/ml by broth microdilution method (reference value: […] ug/ml); assay type: functional; conditions: dose 1 µg/ml; method in brief: as §1
[3] = tested on: Klebsiella pneumoniae; experiment: Antimicrobial activity against blaVIM-1-producing multidrug-resistant Klebsiella pneumoniae 7023 clinical isolate assessed as meropenem MIC using cation-adjusted Mueller-Hinton broth at 4 ug/ml by broth microdilution method (reference value: […] ug/ml); assay type: functional; conditions: dose 4 µg/ml; method in brief: as §1
[4] = tested on: Klebsiella pneumoniae; experiment: Antimicrobial activity against blaVIM-1-producing multidrug-resistant Klebsiella pneumoniae 7023 clinical isolate assessed as meropenem MIC using cation-adjusted Mueller-Hinton broth at 2 ug/ml by broth microdilution method (reference value: […] ug/ml); assay type: functional; conditions: dose 2 µg/ml; method in brief: as §1
[5] = tested on: Bacteria; experiment: Inhibition of bacterial Metallo-beta-lactamase VIM-1 (unknown origin) at 100 uM relative to control
Method in brief: (§2)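 Reporter-substrate assay with purified MBL (1–70 nM final) in 50 mM HEPES pH 7.5 at 30 °C. […] Inhibitor 0.5–1000 μM final. Ki derived from the v0/vi vs [I] slope assuming competitive inhibition, or from a Dixon plot. Ki given when inhibition >70%, otherwise % inhibition at 100 μM. Triplicate.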

[6] = tested on: Escherichia coli; experiment: Antimicrobial activity against blaNDM-1-producing multidrug-resistant Escherichia coli SI-004 clinical isolate assessed as meropenem MIC using cation-adjusted Mueller-Hinton broth at 8 ug/ml by broth microdilution method (reference value: 64 ug/ml); assay type: functional; conditions: dose 8 µg/ml; method in brief: as §1
[7] = tested on: Escherichia coli; experiment: Antimicrobial activity against blaNDM-1-producing multidrug-resistant Escherichia coli SI-004 clinical isolate assessed as meropenem MIC using cation-adjusted Mueller-Hinton broth at 4 ug/ml by broth microdilution method (reference value: 64 ug/ml); assay type: functional; conditions: dose 4 µg/ml; method in brief: as §1
[8] = tested on: Klebsiella pneumoniae; experiment: Antimicrobial activity against blaVIM-4-producing multidrug-resistant Klebsiella pneumoniae VA-416/02 clinical isolate assessed as meropenem MIC using cation-adjusted Mueller-Hinton broth at 8 ug/ml by broth microdilution method (reference value: […] ug/ml); assay type: functional; conditions: dose 8 µg/ml; method in brief: as §1
[9] = tested on: Bacteria; experiment: Binding affinity to bacterial VIM-2 (unknown origin) assessed as change in enthalpy by isothermal calorimetric assay
Method in brief: (§3)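 ITC at 25 °C. VIM-2 at 19 μM in 10 mM HEPES-NaOH, 0.15 M NaCl, pH 7.5 with DMSO matched to 1%, titrated with compound at 200 μM: one 0.5 μL injection, then 19 × 2 μL at 150 s intervals. Buffer dilution heats subtracted. Nonlinear fit gives n, Ka and ΔH°; values regarded as apparent.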

[10] = tested on: Bacteria; experiment: Inhibition of bacterial NDM-1 (unknown origin) assessed as Zn(II) content in protein at 48 uM at 48 uM by overnight equilibrium dialysis
Method in brief: (§4)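 VIM-2 or NDM-1 (3 μM final) in 50 mM HEPES pH 7.5 mixed with compound at 0–48 μM. Incubated 1 h on ice, then dialysed overnight at 4 °C against 50 mM HEPES pH 7.5. Zn(II) content measured by atomic absorption at 213.86 nm against a zinc standard curve. Each point averages three samples.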

[11] = tested on: Klebsiella pneumoniae; experiment: Antimicrobial activity against blaVIM-1-producing multidrug-resistant Klebsiella pneumoniae 7023 clinical isolate assessed as meropenem MIC using cation-adjusted Mueller-Hinton broth at 8 ug/ml by broth microdilution method (reference value: […] ug/ml); assay type: functional; conditions: dose 8 µg/ml; method in brief: as §1
[12] = tested on: Escherichia coli; experiment: Antimicrobial activity against blaNDM-1-producing multidrug-resistant Escherichia coli SI-004 clinical isolate assessed as meropenem MIC using cation-adjusted Mueller-Hinton broth at 1 ug/ml by broth microdilution method (reference value: 64 ug/ml); assay type: functional; conditions: dose 1 µg/ml; method in brief: as §1
[13] = tested on: Klebsiella pneumoniae; experiment: Antimicrobial activity against blaVIM-1-producing multidrug-resistant Klebsiella pneumoniae 7023 clinical isolate assessed as meropenem MIC using cation-adjusted Mueller-Hinton broth at 16 ug/ml by broth microdilution method (reference value: […] ug/ml); assay type: functional; conditions: dose 16 µg/ml; method in brief: as §1
[14] = tested on: Klebsiella pneumoniae; experiment: Antimicrobial activity against blaVIM-4-producing multidrug-resistant Klebsiella pneumoniae VA-416/02 clinical isolate assessed as meropenem MIC using cation-adjusted Mueller-Hinton broth at 2 ug/ml by broth microdilution method (reference value: […] ug/ml); assay type: functional; conditions: dose 2 µg/ml; method in brief: as §1
[15] = tested on: Escherichia coli; experiment: Antimicrobial activity against blaNDM-1-producing multidrug-resistant Escherichia coli SI-004 clinical isolate assessed as meropenem MIC using cation-adjusted Mueller-Hinton broth at 2 ug/ml by broth microdilution method (reference value: 64 ug/ml); assay type: functional; conditions: dose 2 µg/ml; method in brief: as §1
[16] = tested on: Bacteria; experiment: Binding affinity to bacterial VIM-2 (unknown origin) assessed as change in entropy by isothermal calorimetric assay; method in brief: as §3
[17] = Chelation of Zn(II) in bacterial NDM-1 (unknown origin) by isothermal calorimetric assay
[18] = tested on: Escherichia coli; experiment: Antimicrobial activity against blaNDM-1-producing multidrug-resistant Escherichia coli SI-004 clinical isolate assessed as meropenem MIC using cation-adjusted Mueller-Hinton broth at 0.5 ug/ml by broth microdilution method (reference value: 64 ug/ml); assay type: functional; conditions: dose 0.5 µg/ml; method in brief: as §1
[19] = Chelation of Zn(II) in bacterial VIM-2 (unknown origin) by isothermal calorimetric assay; method in brief: as §3
[20] = Binding affinity to bacterial VIM-2 (unknown origin) assessed as dissociation constant by isothermal calorimetric assay; set-up: species or system Bacteria; method in brief: as §3
[21] = tested on: Bacteria; experiment: Inhibition of bacterial IMP-1 (unknown origin) expressed in Escherichia coli EXPRESS BL21(DE3) assessed as inhibition constant by measuring rate of substrate hydrolysis at 100 uM by UV-visible spectrophotometry relative to control; method in brief: as §2
[22] = tested on: Bacteria; experiment: Binding affinity to bacterial VIM-2 (unknown origin) assessed as association constant by isothermal calorimetric assay; method in brief: as §3
[23] = Binding affinity to Zn(II) assessed as dissociation constant by isothermal calorimetric assay
[24] = tested on: Klebsiella pneumoniae; experiment: Antimicrobial activity against blaVIM-4-producing multidrug-resistant Klebsiella pneumoniae VA-416/02 clinical isolate assessed as meropenem MIC using cation-adjusted Mueller-Hinton broth at 4 ug/ml by broth microdilution method (reference value: […] ug/ml); assay type: functional; conditions: dose 4 µg/ml; method in brief: as §1
[25] = tested on: Escherichia coli; experiment: Antimicrobial activity against blaNDM-1-producing multidrug-resistant Escherichia coli SI-004 clinical isolate assessed as meropenem MIC using cation-adjusted Mueller-Hinton broth at 32 ug/ml by broth microdilution method (reference value: 64 ug/ml); assay type: functional; conditions: dose 32 µg/ml; method in brief: as §1
[26] = tested on: Klebsiella pneumoniae; experiment: Antimicrobial activity against blaVIM-4-producing multidrug-resistant Klebsiella pneumoniae VA-416/02 clinical isolate assessed as meropenem MIC using cation-adjusted Mueller-Hinton broth at 1 ug/ml by broth microdilution method (reference value: […] ug/ml); assay type: functional; conditions: dose 1 µg/ml; method in brief: as §1
[27] = tested on: Bacteria; experiment: Inhibition of bacterial VIM-2 (unknown origin) assessed as Zn(II) content in protein at >5 uM by overnight equilibrium dialysis; method in brief: as §4

## O=C(O)[C@H](CCCn1c(-c2ccccc2)n[nH]c1=S)N(Cc1c[nH]cn1)Cc1c[nH]cn1
[1]
  MIC: 0.06 µg/mL
[2]
  MIC: 8 µg/mL
[3]
  MIC: 2 µg/mL
[4]
  MIC: 4 µg/mL
[5]
  inhibition: 57%
[6]
  MIC: 32 µg/mL
[7]
  MIC: 32 µg/mL
[8]
  MIC: 1 µg/mL
[9]
  deltaH: -9.8 kcal/mol
[10]
  Activity: 1.09 equiv
[11]
  MIC: 1 µg/mL
[12]
  MIC: 64 µg/mL
[13]
  MIC: 0.06 µg/mL
[14]
  MIC: 4 µg/mL
[15]
  MIC: 64 µg/mL
[16]
  TdeltaS: -1.4 kcal/mol
[17]
  Activity: Active
[18]
  MIC: 64 µg/mL
[19]
  Activity: Active
[20]
  Kd: 700 nM
[21]
  inhibition: 40%
[22]
  Ka: 1.4 10^6/M
[23]
  Kd: 10 nM
[24]
  MIC: 2 µg/mL
[25]
  MIC: 0.03 µg/mL
[26]
  MIC: 8 µg/mL

## O=C(O)[C@H](CCCn1c(-c2ccccc2)n[nH]c1=S)N(Cc1ccccn1)Cc1ccccn1
[27]
  inhibition: Active
[10]
  Activity: 1.09 equiv
[17]
  Activity: inactive
[19]
  Activity: inactive
[21]
  inhibition: < 30%
[23]
  Kd: 10 nM
